# Experimental data: ChEMBL document CHEMBL4725329, “Anti-proliferative potential of triphenyl substituted pyrimidines against MDA-MB-231, HCT-116 and HT-29 cancer cell lines” (Bioorg Med Chem Lett, 2020)
# Tested on: MDA-MB-231
# Test: Antiproliferative activity against human MDA-MB-231 cells assessed as inhibition of cell proliferation measured after 48 hrs by MTT assay
# Assay type: functional, cell-based
# Settings: MDA-MB-231, 48 h
# How it was run: (§1)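 Cells were exposed to test compounds at 1, 5, 10 and 25 µM for 48 h, with each concentration run in triplicate. Untreated cells served as control. Cell viability was measured and IC₅₀ values were derived as mean ± SD of three independent experiments.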
row,Compound,IC50 [µM]
1,COc1ccc(-c2cc(-c3cc(OC)c(OC)c(OC)c3)nc(-c3ccccc3)n2)cc1,3.39
2,COc1cc(-c2cc(-c3ccccc3)nc(-c3ccccc3)n2)cc(OC)c1OC,5.87
3,COc1cc2c(c(OC)c1OC)-c1ccc(OC)c(=O)cc1[C@@H](NC(C)=O)CC2 [COLCHICINE],0.93
4,COc1cc(-c2cc(-c3cccs3)nc(-c3ccccc3)n2)cc(OC)c1OC,5.11
5,COc1cc(-c2cc(-c3ccc(Cl)cc3)nc(-c3ccccc3)n2)cc(OC)c1OC,> 25
6,COc1cc(-c2cc(-c3ccc(C)cc3)nc(-c3ccccc3)n2)cc(OC)c1OC,5.11
7,COc1cc(-c2cc(-c3ccc(Br)cc3)nc(-c3ccccc3)n2)cc(OC)c1OC,> 25

# More lines, in order of falling IC50, values ahead:
row,IC50 [µM],Compound
1,3.24,COc1cc(-c2cc(-c3cccc4ccccc34)nc(-c3ccccc3)n2)cc(OC)c1OC
2,2.44,COc1cc(-c2cc(-c3cccc([N+](=O)[O-])c3)nc(-c3ccccc3)n2)cc(OC)c1OC
3,1.99,COc1cc(-c2cc(-c3cccc(O)c3)nc(-c3ccccc3)n2)cc(OC)c1OC
4,1.6,COc1cc(-c2cc(-c3ccc(O)cc3)nc(-c3ccccc3)n2)cc(OC)c1OC
5,1.44,COc1ccc(-c2cc(-c3cc(OC)c(OC)c(OC)c3)nc(-c3ccccc3)n2)c(OC)c1
6,1.01,COc1cc(-c2cc(-c3ccc(N)cc3)nc(-c3ccccc3)n2)cc(OC)c1OC
7,0.81,COc1cc(-c2cc(-c3ccc(O)cc3O)nc(-c3ccccc3)n2)cc(OC)c1OC

# Tested on: HCT-116
# Test: Antiproliferative activity against human HCT-116 cells assessed as inhibition of cell proliferation measured after 48 hrs by MTT assay
# Assay type: functional, cell-based
# Settings: HCT-116, 48 h
# How it was run: as §1
row,Compound,IC50 [µM]
1,COc1ccc(-c2cc(-c3cc(OC)c(OC)c(OC)c3)nc(-c3ccccc3)n2)cc1,4.78
2,COc1cc(-c2cc(-c3ccccc3)nc(-c3ccccc3)n2)cc(OC)c1OC,9.95
3,COc1cc2c(c(OC)c1OC)-c1ccc(OC)c(=O)cc1[C@@H](NC(C)=O)CC2 [COLCHICINE],5.13
4,COc1cc(-c2cc(-c3cccs3)nc(-c3ccccc3)n2)cc(OC)c1OC,17
5,COc1cc(-c2cc(-c3ccc(Cl)cc3)nc(-c3ccccc3)n2)cc(OC)c1OC,7.98
6,COc1cc(-c2cc(-c3ccc(C)cc3)nc(-c3ccccc3)n2)cc(OC)c1OC,15.7
7,COc1cc(-c2cc(-c3ccc(Br)cc3)nc(-c3ccccc3)n2)cc(OC)c1OC,4.32

# The next lines start with the values.
row,IC50 [µM],Compound
1,4.93,COc1cc(-c2cc(-c3cccc4ccccc34)nc(-c3ccccc3)n2)cc(OC)c1OC
2,> 25,COc1cc(-c2cc(-c3cccc([N+](=O)[O-])c3)nc(-c3ccccc3)n2)cc(OC)c1OC
3,20.4,COc1cc(-c2cc(-c3cccc(O)c3)nc(-c3ccccc3)n2)cc(OC)c1OC
4,11.8,COc1cc(-c2cc(-c3ccc(O)cc3)nc(-c3ccccc3)n2)cc(OC)c1OC
5,> 25,COc1ccc(-c2cc(-c3cc(OC)c(OC)c(OC)c3)nc(-c3ccccc3)n2)c(OC)c1
6,12.3,COc1cc(-c2cc(-c3ccc(N)cc3)nc(-c3ccccc3)n2)cc(OC)c1OC
7,5.89,COc1cc(-c2cc(-c3ccc(O)cc3O)nc(-c3ccccc3)n2)cc(OC)c1OC

# Tested on: HT-29
# Test: Antiproliferative activity against human HT-29 cells assessed as inhibition of cell proliferation measured after 48 hrs by MTT assay
# Assay type: functional, cell-based
# Settings: HT-29, 48 h
# How it was run: as §1
row,Compound,IC50 [µM]
1,COc1ccc(-c2cc(-c3cc(OC)c(OC)c(OC)c3)nc(-c3ccccc3)n2)cc1,4.23
2,COc1cc(-c2cc(-c3ccccc3)nc(-c3ccccc3)n2)cc(OC)c1OC,7.93
3,COc1cc2c(c(OC)c1OC)-c1ccc(OC)c(=O)cc1[C@@H](NC(C)=O)CC2 [COLCHICINE],5.19
4,COc1cc(-c2cc(-c3cccs3)nc(-c3ccccc3)n2)cc(OC)c1OC,> 25
5,COc1cc(-c2cc(-c3ccc(Cl)cc3)nc(-c3ccccc3)n2)cc(OC)c1OC,6.23
6,COc1cc(-c2cc(-c3ccc(C)cc3)nc(-c3ccccc3)n2)cc(OC)c1OC,> 25
7,COc1cc(-c2cc(-c3ccc(Br)cc3)nc(-c3ccccc3)n2)cc(OC)c1OC,3.17

# The next lines start with the values.
row,IC50 [µM],Compound
1,4.73,COc1cc(-c2cc(-c3cccc4ccccc34)nc(-c3ccccc3)n2)cc(OC)c1OC
2,> 25,COc1cc(-c2cc(-c3cccc([N+](=O)[O-])c3)nc(-c3ccccc3)n2)cc(OC)c1OC
3,> 25,COc1cc(-c2cc(-c3cccc(O)c3)nc(-c3ccccc3)n2)cc(OC)c1OC
4,11.3,COc1cc(-c2cc(-c3ccc(O)cc3)nc(-c3ccccc3)n2)cc(OC)c1OC
5,> 25,COc1ccc(-c2cc(-c3cc(OC)c(OC)c(OC)c3)nc(-c3ccccc3)n2)c(OC)c1
6,> 25,COc1cc(-c2cc(-c3ccc(N)cc3)nc(-c3ccccc3)n2)cc(OC)c1OC
7,4.96,COc1cc(-c2cc(-c3ccc(O)cc3O)nc(-c3ccccc3)n2)cc(OC)c1OC

# Target: T1, Tubulin (Homo sapiens) (UniProt P68371+Q9H4B7+P0DPH7+P68366+Q13509+Q71U36+P04350+Q3ZCM7+P07437+P68363+Q9BQE3+Q6PEY2+Q13885+Q9BVA1+Q9BUF5)
# Test: Inhibition of tubulin polymerization in human HCT-116 cells assessed as cell cycle arrest at G1/G0 phase at 12.5 uM measured after 24 hrs by propidium iodide staining based analysis
# Parameters: scale not given: the % may be the effect or the level left
# Settings: not given
row,Activity [%],Compound
1,5.6,COc1ccc(-c2cc(-c3cc(OC)c(OC)c(OC)c3)nc(-c3ccccc3)n2)cc1
2,11.3,COc1cc(-c2cc(-c3ccc(O)cc3O)nc(-c3ccccc3)n2)cc(OC)c1OC
3,78.5,COc1cc(-c2cc(-c3cccc4ccccc34)nc(-c3ccccc3)n2)cc(OC)c1OC

# Target: T1, Tubulin (Homo sapiens)
# Test: Inhibition of tubulin polymerization in human HCT-116 cells assessed as cell cycle arrest at G2/M phase at 12.5 uM measured after 24 hrs by propidium iodide staining based analysis
# Parameters: scale not given: the % may be the effect or the level left
# Settings: not given
row,Activity [%],Compound
1,88.8,COc1ccc(-c2cc(-c3cc(OC)c(OC)c(OC)c3)nc(-c3ccccc3)n2)cc1
2,79.5,COc1cc(-c2cc(-c3ccc(O)cc3O)nc(-c3ccccc3)n2)cc(OC)c1OC
3,8.1,COc1cc(-c2cc(-c3cccc4ccccc34)nc(-c3ccccc3)n2)cc(OC)c1OC

# Tested on: HCT-116
# Test: Induction of apoptosis in human HCT-116 cells assessed as live cells at 5 uM measured after 24 hrs by annexin-V/FITC staining based flow cytometry analysis (reference value: 97.1 %)
# Assay type: functional
# Settings: not given
row,Compound,Activity [%]
1,COc1ccc(-c2cc(-c3cc(OC)c(OC)c(OC)c3)nc(-c3ccccc3)n2)cc1,28.3
2,COc1cc2c(c(OC)c1OC)-c1ccc(OC)c(=O)cc1[C@@H](NC(C)=O)CC2 [COLCHICINE],38.8
3,COc1cc(-c2cc(-c3ccc(O)cc3O)nc(-c3ccccc3)n2)cc(OC)c1OC,28.7
4,COc1cc(-c2cc(-c3cccc4ccccc34)nc(-c3ccccc3)n2)cc(OC)c1OC,23.7

# Tested on: HCT-116
# Test: Induction of apoptosis in human HCT-116 cells assessed as early apoptotic cells at 5 uM measured after 24 hrs by annexin-V/FITC staining based flow cytometry analysis (reference value: 0.3 %)
# Assay type: functional
# Settings: not given
row,Compound,Activity [%]
1,COc1ccc(-c2cc(-c3cc(OC)c(OC)c(OC)c3)nc(-c3ccccc3)n2)cc1,22.5
2,COc1cc2c(c(OC)c1OC)-c1ccc(OC)c(=O)cc1[C@@H](NC(C)=O)CC2 [COLCHICINE],1.9
3,COc1cc(-c2cc(-c3ccc(O)cc3O)nc(-c3ccccc3)n2)cc(OC)c1OC,35.4
4,COc1cc(-c2cc(-c3cccc4ccccc34)nc(-c3ccccc3)n2)cc(OC)c1OC,26.4

# Tested on: HCT-116
# Test: Induction of apoptosis in human HCT-116 cells assessed as late apoptotic cells at 5 uM measured after 24 hrs by annexin-V/FITC staining based flow cytometry analysis (reference value: 2.4 %)
# Assay type: functional
# Settings: not given
row,Compound,Activity [%]
1,COc1ccc(-c2cc(-c3cc(OC)c(OC)c(OC)c3)nc(-c3ccccc3)n2)cc1,48.3
2,COc1cc2c(c(OC)c1OC)-c1ccc(OC)c(=O)cc1[C@@H](NC(C)=O)CC2 [COLCHICINE],56.4
3,COc1cc(-c2cc(-c3ccc(O)cc3O)nc(-c3ccccc3)n2)cc(OC)c1OC,35.2
4,COc1cc(-c2cc(-c3cccc4ccccc34)nc(-c3ccccc3)n2)cc(OC)c1OC,49.6

# Tested on: HCT-116
# Test: Induction of apoptosis in human HCT-116 cells assessed as necrotic cells at 5 uM measured after 24 hrs by annexin-V/FITC staining based flow cytometry analysis (reference value: 0.2 %)
# Assay type: functional
# Settings: not given
row,Compound,Activity [%]
1,COc1ccc(-c2cc(-c3cc(OC)c(OC)c(OC)c3)nc(-c3ccccc3)n2)cc1,0.9
2,COc1cc2c(c(OC)c1OC)-c1ccc(OC)c(=O)cc1[C@@H](NC(C)=O)CC2 [COLCHICINE],2.9
3,COc1cc(-c2cc(-c3ccc(O)cc3O)nc(-c3ccccc3)n2)cc(OC)c1OC,0.6
4,COc1cc(-c2cc(-c3cccc4ccccc34)nc(-c3ccccc3)n2)cc(OC)c1OC,0.3
